How the values were obtained:
[1] = test system: Leishmania donovani; assay: Antileishmanial activity against Leishmania donovani amastigote infected in mouse J774A.1 cells after 72 hrs by luciferase reporter gene assay; format: functional, organism-based; conditions: J774.A1, 72 h
Outline: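 Macrophages seeded at 4×10^4 cells/well in RPMI-1640 + 10% FCS, 37 °C CO2, 24 h; then infected with stationary-phase luciferase-expressing promastigotes (4×10^5/well), which transform to amastigotes. Compounds at 2-fold dilutions, 7 points from 40 µM, 72 h. Read-out: luminescence after Steady Glo in PBS. IC50 by nonlinear regression of concentration-response, four-parameter Hill equation.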

[2] = test system: Leishmania donovani; assay: Leishmanicidal activity against Leishmania donovani MHOM/IN/80/Dd8 infected in golden hamster at 50 mg/kg, ip for 5 consecutive days measured on day 7 of last drug administration by Giemsa staining method; format: functional; conditions: MHOM/IN/80/Dd8, ip, 168 h, route intraperitoneal
Outline: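 Inbred hamsters of either sex, 40-45 g, infected intracardially with 1×10^7 amastigotes; infection establishes in 15-20 days. Only animals with +1 infection (5-15 amastigotes/100 spleen nuclei) on pre-treatment spleen biopsy were used, randomized by parasite burden, 5-6 per group. i.p. dosing began 2 days after biopsy. Giemsa amastigote counts; PI = 100 − [ANAT×100/(INAT×TIUC)].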

[3] = Cytotoxicity against human KB cells after 72 hrs by MTT assay; format: cell-based
Outline: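 Exponentially growing cells at 1×10^5/well, 72 h at 37 °C, humidified CO2, with compounds at 3-fold dilutions, 7 points from 400 µM. Compounds dissolved in DMSO, diluted in complete medium. DMSO vehicle wells; podophyllotoxin reference. MTT (5 mg/ml in PBS) 2 h at 37 °C, formazan dissolved in DMSO, absorbance 544 nm. CC50 is the concentration giving 50% viability loss versus medium-only cells, estimated per Huber and Koella.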

[4] = Selectivity index, ratio of CC50 for human KB cells to IC50 for Leishmania donovani amastigote infected in mouse J774A.1 cells; format: functional
Outline: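 SI computed as CC50 in KB cells (MTT, 72 h) divided by IC50 against amastigotes in luciferase-reporter infected J774A.1 macrophages (72 h).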

Row | IC50 [1] [µM] | SMILES | other results
1 | > 20 | COc1cc(C2CC(/C=C/C3=C(C)CCCC3(C)C)=NN2c2ccccc2)cc(OC)c1OC (stereo not drawn) | –
2 | 7.49 | COc1ccc(C2CC(/C=C/C3=C(C)CCCC3(C)C)=NN2c2ccccc2)cc1OC (stereo not drawn) | inhibition in vivo at 50 mg/kg [2]: 80.8%; CC50 at 72 h [3]: 221 µM; Ratio CC50/IC50 [4]: 29.46
3 | > 40 | CC1=CCCC(C)(C)C1/C=C/c1cc(-c2ccccc2[N+](=O)[O-])n(-c2ccccc2)n1 (stereo not drawn) | –
4 | > 20 | COc1ccc(-c2cc(/C=C/C3C(C)=CCCC3(C)C)nn2-c2ccccc2)cc1OC (stereo not drawn) | –
5 | > 40 | CC1=C(/C=C/C2=NN(c3ccccc3)C(c3ccc(F)cc3)C2)C(C)(C)CCC1 (stereo not drawn) | –
6 | > 40 | CC1=C(/C=C/C2=NN(c3ccccc3)C(c3ccc([N+](=O)[O-])cc3)C2)C(C)(C)CCC1 (stereo not drawn) | –
7 | > 40 | CC1=CCCC(C)(C)C1/C=C/C1=NN(c2ccccc2)C(c2ccc([N+](=O)[O-])cc2)C1 (stereo not drawn) | –
8 | > 20 | COc1cc(C2CC(/C=C/C3C(C)=CCCC3(C)C)=NN2c2ccccc2)cc(OC)c1OC (stereo not drawn) | –
9 | – | CCCCCCCCCCCCCCCCOP(=O)([O-])OCC[N+](C)(C)C [MILTEFOSINE] | inhibition in vivo at 50 mg/kg [2]: 95.3%; Ratio CC50/IC50 [4]: 0.26
10 | > 20 | CC1=C(/C=C/C2=NN(c3ccccc3)C(c3ccc(Cl)cc3)C2)C(C)(C)CCC1 (stereo not drawn) | –
11 | > 20 | COc1ccc(C2CC(/C=C/C3C(C)=CCCC3(C)C)=NN2c2ccccc2)cc1OC (stereo not drawn) | –
12 | 16.9 | CC1=C(/C=C/C2=NN(c3ccccc3)C(c3cccc([N+](=O)[O-])c3)C2)C(C)(C)CCC1 (stereo not drawn) | inhibition in vivo at 50 mg/kg [2]: 7.13%; CC50 at 72 h [3]: 279 µM; Ratio CC50/IC50 [4]: 16.48
13 | > 40 | CC1=CCCC(C)(C)C1/C=C/C1=NN(c2ccccc2)C(c2ccc(F)cc2)C1 (stereo not drawn) | –
14 | > 40 | CC1=C(/C=C/C2=NN(c3ccccc3)C(c3ccc(OCc4ccccc4)cc3)C2)C(C)(C)CCC1 (stereo not drawn) | –
15 | > 40 | CC1=C(/C=C/C2=NN(c3ccccc3)C(c3cccc(Cl)c3)C2)C(C)(C)CCC1 (stereo not drawn) | –
16 | > 40 | CC1=CCCC(C)(C)C1/C=C/c1cc(-c2ccc(F)cc2)n(-c2ccccc2)n1 (stereo not drawn) | –
17 | > 20 | CC1=CCCC(C)(C)C1/C=C/C1=NN(c2ccccc2)C(c2ccccc2[N+](=O)[O-])C1 (stereo not drawn) | –
18 | > 20 | CC1=C(/C=C/C2=NN(c3ccccc3)C(c3ccccc3Cl)C2)C(C)(C)CCC1 (stereo not drawn) | –
19 | > 40 | COc1cc(-c2cc(/C=C/C3C(C)=CCCC3(C)C)nn2-c2ccccc2)cc(OC)c1OC (stereo not drawn) | –
20 | > 20 | CC1=C(/C=C/C2=NN(c3ccccc3)C(c3ccccc3[N+](=O)[O-])C2)C(C)(C)CCC1 (stereo not drawn) | –
21 | > 40 | CC1=CCCC(C)(C)C1/C=C/c1cc(-c2ccc([N+](=O)[O-])cc2)n(-c2ccccc2)n1 (stereo not drawn) | –
